ChEMBL document CHEMBL2380292, “Discovery of SAR184841, a potent and long-lasting inhibitor of 11β-hydroxysteroid dehydrogenase type 1, active in a physiopathological animal model of T2D” (Bioorg Med Chem Lett, 2013)

Legend:
Mus musculus [1] = test: Antidiabetic activity in diet induced obese C57Bl/6J mouse assessed as plasma triglyceride level at 1 mg/kg, po qd administered for 4 weeks (reference value: 36.2 +/- 2.1 […]); type: functional
Mus musculus [2] = test: Antidiabetic activity in diet induced obese C57Bl/6J mouse assessed as plasma insulin level at 1 mg/kg, po qd administered for 4 weeks (reference value: 3.6 +/- 0.2 ng/mL); type: functional
Mus musculus [3] = test: Toxicity in C57Bl/6J mouse assessed as change in body weight at 1 to 10 mg/kg, po; type: organism-based; set-up: dose 1-10 mg/kg, route oral; conditions: in vivo
In short: (§1)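 C57Bl/6J mice, 20 weeks old, kept on a high-fat/high-fructose diet (diet-induced obese), were dosed orally once daily for 4 weeks at 1, 3 or 10 mg/kg/day in methylcellulose-Tween 80 vehicle. Lean and obese vehicle-treated controls were included, with n = 9–10 per group. Food intake and body weight were followed. Plasma drug levels were taken at study end, about 22 h after the last dose.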

[4] = Permeability across human Caco2 cells; type: ADME, cell-based; conditions: Caco-2, read-out: permeability
In short: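 Permeability was measured with the compound alone and in the presence of the P-gp inhibitor elacridar, and expressed in 10^-7 cm/s.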

Liver microsomes = test: Metabolic stability in human liver microsomes; type: ADME, Microsome
Mus musculus [5] = test: Ex vivo inhibition of 11beta-HSD1 in C57Bl/6J mouse liver at 3 mg/kg, po after 16 hrs; type: functional
In short: (§2)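 Mice given a single oral dose as a suspension in Tween 80/0.6% methylcellulose (0.5/99.5, v/v) at 10 mL/kg. At 2 h or 16 h post-dose, animals were killed by cervical dislocation and 50 mg liver and 200 mg subcutaneous fat were taken for 11β-HSD1 activity. Reactions were stopped with HCl 1 N/methanol (1/1). 3H-cortisone and 3H-cortisol were quantified by HPLC with flow scintillation detection.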

Mus musculus [6] = test: Antidiabetic activity in diet induced obese C57Bl/6J mouse assessed as plasma insulin level at 3 mg/kg, po qd administered for 4 weeks (reference value: 3.6 +/- 0.2 ng/mL); type: functional
Mus musculus [7] = test: Antidiabetic activity in diet induced obese C57Bl/6J mouse assessed as plasma insulin level at 10 mg/kg, po qd administered for 4 weeks (reference value: 3.6 +/- 0.2 ng/mL); type: functional
Hepatocyte = test: Intrinsic clearance in human hepatocytes assessed per 10^-6 cells; type: ADME, cell-based
Mus musculus [8] = test: Antidiabetic activity in diet induced obese C57Bl/6J mouse assessed as plasma leptin level at 3 mg/kg, po qd administered for 4 weeks (reference value: 22.5 +/- 2.4 ng/mL); type: functional
[9] = molecular target: 11-beta-hydroxysteroid dehydrogenase 1 (Mus musculus, UniProt P50172); test: Inhibition of mouse recombinant 11beta-HSD1 by scintillation proximity assay
Chain of 11-beta-hydroxysteroid dehydrogenase 1 (Mus musculus, UniProt P50172) (P50172 whole entry): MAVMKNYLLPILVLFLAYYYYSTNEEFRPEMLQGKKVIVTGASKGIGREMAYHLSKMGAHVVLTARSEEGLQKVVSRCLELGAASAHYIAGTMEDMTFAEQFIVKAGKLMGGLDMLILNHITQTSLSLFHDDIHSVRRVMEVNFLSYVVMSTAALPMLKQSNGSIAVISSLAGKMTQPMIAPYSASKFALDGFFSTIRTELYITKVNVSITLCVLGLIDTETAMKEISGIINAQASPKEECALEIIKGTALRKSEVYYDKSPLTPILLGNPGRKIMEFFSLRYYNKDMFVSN

Mus musculus [10] = test: Antidiabetic activity in diet induced obese C57Bl/6J mouse assessed as plasma glucose level at 1 mg/kg, po qd administered for 4 weeks (reference value: 297 +/- 15 mg/dL); type: functional
Mus musculus [11] = test: Antidiabetic activity in diet induced obese C57Bl/6J mouse assessed as plasma leptin level at 10 mg/kg, po qd administered for 4 weeks (reference value: 22.5 +/- 2.4 ng/mL); type: functional
Liver = test: Metabolic stability in mouse liver microsomes; type: ADME, Microsome
Mus musculus [12] = test: Ex vivo inhibition of 11beta-HSD1 in C57Bl/6J mouse subcutaneous fat at 3 mg/kg, po after 16 hrs; type: functional; in short: as §2
[13] = Plasma concentration in C57Bl/6J mouse at 10 mg/kg, po 22 hrs post last dose; type: ADME, organism-based; set-up: dose 10 mg/kg, route oral; in short: as §1
Mus musculus [14] = test: Ex vivo inhibition of 11beta-HSD1 in C57Bl/6J mouse subcutaneous fat at 30 mg/kg, po after 16 hrs; type: functional; in short: as §2
[15] = Plasma clearance in rat at 3 mg/kg, iv and 10 mg/kg, po; type: ADME, organism-based
Mus musculus [16] = test: Antidiabetic activity in po dosed C57Bl/6J mouse assessed as reduction in plasma insulin level administered for 4 weeks; type: functional, organism-based
Mus musculus [17] = test: Toxicity in C57Bl/6J mouse assessed as effect on food intake at 1 to 10 mg/kg, po; type: organism-based; set-up: dose 1-10 mg/kg, route oral; conditions: in vivo; in short: as §1
[18] = molecular target: 11-beta-hydroxysteroid dehydrogenase 1 (Rattus norvegicus, UniProt P16232); test: Inhibition of rat 11beta-HSD1
Chain of 11-beta-hydroxysteroid dehydrogenase 1 (Rattus norvegicus, UniProt P16232) (P16232 whole entry): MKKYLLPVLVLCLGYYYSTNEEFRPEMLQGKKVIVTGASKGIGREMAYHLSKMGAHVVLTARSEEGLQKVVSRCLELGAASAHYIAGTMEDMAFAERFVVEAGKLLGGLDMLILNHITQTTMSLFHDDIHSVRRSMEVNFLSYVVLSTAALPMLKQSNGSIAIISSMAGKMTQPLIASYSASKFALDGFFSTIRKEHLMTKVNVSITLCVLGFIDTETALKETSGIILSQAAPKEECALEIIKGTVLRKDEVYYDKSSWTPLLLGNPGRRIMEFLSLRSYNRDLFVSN

Mus musculus [19] = test: Antidiabetic activity in diet induced obese C57Bl/6J mouse assessed as liver triglyceride level at 3 mg/kg, po qd administered for 4 weeks (reference value: 210.5 +/- 15.4 mg/g); type: functional

Papp [4]: 0.3 ×10⁻⁶ cm/s
Stability (Liver microsomes): 2%
CLH (Hepatocyte): 0.035 mL/h
IC50 [9]: 6 nM
Stability (Liver): 13%
concentration at 22 h [13]: 2.6 nM
clearance [15]: 86.7 mL/min/kg
IC50 [18]: 7 nM
SMILES: CC(C)(C)N1CCN(c2ccc(N3CCN(C(=O)N[C@H]4C5CC6CC4C[C@](C(N)=O)(C6)C5)c4ccccc43)nc2)CC1
Activity (Mus musculus [1]): 33.8 mg/mL
Activity (Mus musculus [2]): 2.8 ng/mL
Activity (Mus musculus [3]): Non-toxic
inhibition in vivo at 3 mg/kg (Mus musculus [5]): > 50%
Activity (Mus musculus [6]): 2.3 ng/mL
Activity (Mus musculus [7]): 1.9 ng/mL
Activity (Mus musculus [8]): 12.5 ng/mL
Activity (Mus musculus [10]): 263 mg/dL
Activity (Mus musculus [11]): 12.5 ng/mL
inhibition in vivo at 3 mg/kg (Mus musculus [12]): > 50%
inhibition in vivo at 30 mg/kg (Mus musculus [14]): 60%
Activity (Mus musculus [16]): Dose-dependent effect
Activity (Mus musculus [17]): Non-toxic
Activity (Mus musculus [19]): 142.8 mg/g
